Test results published in ChEMBL document CHEMBL5724801, “EUbOPEN Chemogenomics Library - Multiplex” (2024).
“And” between values parts separate entries of the source, which are not always exact repeats. Identical values can stand only once.

Columns and labels:
[1] = test system: HEK-293T; test: Multiplex assay against HEK293T; assay type: toxicity, cell-based; conditions: human
Outline: (§1)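 Per cents of healthy-nucleus cells form the tubulin, mitochondrial-mass and membrane-permeability phenotype values. Live cells were stained at seeding with Hoechst33342, BioTracker Green Microtubule Cytoskeleton Dye, MitoTracker Red and Annexin V Alexa Fluor 680. After compound addition they were imaged on a CQ1 microscope at 37°C and 5% CO2, and CellPathfinder machine-learning gating split them into Hoechst high-intensity objects or normal cells, normal cells into healthy, pyknosed or fragmented nuclei, and pyknosed cells into mitotic or apoptotic.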

[2] = test system: Fibroblast; test: Multiplex assay against human fibroblast; assay type: toxicity, cell-based; outline: as §1
[3] = 24 h, 1 µM, compound concentration 1 uM
[4] = 24 h, 10 µM, compound concentration 10 uM
[5] = 48 h, 1 µM, compound concentration 1 uM
[6] = 48 h, 10 µM, compound concentration 10 uM
[7] = 12 h, 1 µM, compound concentration 1 uM
[8] = 12 h, 10 µM, compound concentration 10 uM

COc1cc(C(=O)N(CCCc2ccccc2)Cc2ccc(CC(=O)O)cc2)cc(OC)c1C
Total Cell Count [1, 3]: 483 and 507 | Population Apoptotic (%) [1, 4]: 34% and 42% | Population Fragmented Nuclei (%) [1, 4]: 7% | Population Healthy Nuclei (%) [1, 4]: 80% and 79% | Population Hoechst High Intensity Objects (%) [1, 4]: 7% and 6% | Population Membrane Permeable-Phenotype (%) [1, 4]: 0% | Population Mitochondria Different-Phenotype (%) [1, 4]: 39% and 50% | Population Mitotic Cells (%) [1, 4]: 65% and 57% | Population Normal (%) [1, 4]: 92% and 93% | Population Pyknosed Nuclei (%) [1, 4]: 12% | Population Tubulin-Different-Phenotype (%) [1, 4]: 43% and 38% | Total Cell Count [1, 4]: 549 and 526 | Population Apoptotic (%) [1, 5]: 30% and 26% | Population Fragmented Nuclei (%) [1, 5]: 12% and 9% | Population Healthy Nuclei (%) [1, 5]: 77% and 83% | Population Hoechst High Intensity Objects (%) [1, 5]: 1% and 3% | Population Membrane Permeable-Phenotype (%) [1, 5]: 1% | Population Mitochondria Different-Phenotype (%) [1, 5]: 16% and 17% | Population Mitotic Cells (%) [1, 5]: 69% and 73% | Population Normal (%) [1, 5]: 98% and 96% | Population Pyknosed Nuclei (%) [1, 5]: 9% and 7% | Population Tubulin-Different-Phenotype (%) [1, 5]: 11% and 9% | Total Cell Count [1, 5]: 812 and 753 | Population Apoptotic (%) [1, 6]: 32% and 33% | Population Fragmented Nuclei (%) [1, 6]: 12% and 15% | Population Healthy Nuclei (%) [1, 6]: 76% and 75% | Population Hoechst High Intensity Objects (%) [1, 6]: 4% and 8% | Population Membrane Permeable-Phenotype (%) [1, 6]: 1% | Population Mitochondria Different-Phenotype (%) [1, 6]: 29% and 37% | Population Mitotic Cells (%) [1, 6]: 67% and 66% | Population Normal (%) [1, 6]: 95% and 91% | Population Pyknosed Nuclei (%) [1, 6]: 11% and 9% | Population Tubulin-Different-Phenotype (%) [1, 6]: 29% and 34% | Total Cell Count [1, 6]: 729 and 632 | Population Apoptotic (%) [2, 7]: 63% and 42% | Population Fragmented Nuclei (%) [2, 7]: 14% and 37% | Population Healthy Nuclei (%) [2, 7]: 73% and 45% | Population Hoechst High Intensity Objects (%) [2, 7]: 2% and 4% | Population Membrane Permeable-Phenotype (%) [2, 7]: 0% and 11% | Population Mitochondria Different-Phenotype (%) [2, 7]: 0% and 5% | Population Mitotic Cells (%) [2, 7]: 36% and 57% | Population Normal (%) [2, 7]: 97% and 95% | Population Pyknosed Nuclei (%) [2, 7]: 12% and 16% | Population Tubulin-Different-Phenotype (%) [2, 7]: 15% and 36% | Total Cell Count [2, 7]: 160 and 176 | Population Apoptotic (%) [2, 8]: 41% and 45% | Population Fragmented Nuclei (%) [2, 8]: 16% and 25% | Population Healthy Nuclei (%) [2, 8]: 70% and 61% | Population Hoechst High Intensity Objects (%) [2, 8]: 2% and 4% | Population Membrane Permeable-Phenotype (%) [2, 8]: 0% and 7% | Population Mitochondria Different-Phenotype (%) [2, 8]: 5% and 4% | Population Mitotic Cells (%) [2, 8]: 58% and 54% | Population Normal (%) [2, 8]: 97% and 95% | Population Pyknosed Nuclei (%) [2, 8]: 12% and 13% | Population Tubulin-Different-Phenotype (%) [2, 8]: 28% and 47% | Total Cell Count [2, 8]: 197 and 181 | Population Apoptotic (%) [2, 3]: 68% and 52% | Population Healthy Nuclei (%) [2, 3]: 77% and 41% | Population Hoechst High Intensity Objects (%) [2, 3]: 1% and 4% | Population Membrane Permeable-Phenotype (%) [2, 3]: 0% and 1% | Population Mitochondria Different-Phenotype (%) [2, 3]: 0% and 6% | Population Mitotic Cells (%) [2, 3]: 31% and 48% | Population Normal (%) [2, 3]: 98% and 95% | Population Pyknosed Nuclei (%) [2, 3]: 10% and 13% | Population Tubulin-Different-Phenotype (%) [2, 3]: 13% and 28% | Total Cell Count [2, 3]: 156 and 189 | Population Apoptotic (%) [2, 4]: 55% and 40% | Population Fragmented Nuclei (%) [2, 4]: 12% and 25% | Population Healthy Nuclei (%) [2, 4]: 76% and 61% | Population Hoechst High Intensity Objects (%) [2, 4]: 1% and 4% | Population Membrane Permeable-Phenotype (%) [2, 4]: 1% and 5% | Population Mitochondria Different-Phenotype (%) [2, 4]: 6% and 0% | Population Mitotic Cells (%) [2, 4]: 45% and 59% | Population Normal (%) [2, 4]: 98% and 96% | Population Pyknosed Nuclei (%) [2, 4]: 10% and 13% | Population Tubulin-Different-Phenotype (%) [2, 4]: 25% and 41% | Total Cell Count [2, 4]: 192 and 175 | Population Apoptotic (%) [2, 5]: 90% and 52% | Population Fragmented Nuclei (%) [2, 5]: 21% and 50% | Population Healthy Nuclei (%) [2, 5]: 72% and 41% | Population Hoechst High Intensity Objects (%) [2, 5]: 1% and 2% | Population Membrane Permeable-Phenotype (%) [2, 5]: 0% and 3% | Population Mitochondria Different-Phenotype (%) [2, 5]: 0% and 9% | Population Normal (%) [2, 5]: 98% and 97% | Population Pyknosed Nuclei (%) [2, 5]: 6% and 8% | Population Tubulin-Different-Phenotype (%) [2, 5]: 17% and 40% | Total Cell Count [2, 5]: 168 and 211 | Population Apoptotic (%) [2, 6]: 77% and 58% | Population Fragmented Nuclei (%) [2, 6]: 25% and 38% | Population Healthy Nuclei (%) [2, 6]: 65% and 54% | Population Hoechst High Intensity Objects (%) [2, 6]: 2% and 5% | Population Membrane Permeable-Phenotype (%) [2, 6]: 1% and 5% | Population Mitochondria Different-Phenotype (%) [2, 6]: 5% and 3% | Population Mitotic Cells (%) [2, 6]: 22% and 41% | Population Normal (%) [2, 6]: 97% and 94% | Population Pyknosed Nuclei (%) [2, 6]: 9% and 6% | Population Tubulin-Different-Phenotype (%) [2, 6]: 32% and 46% | Total Cell Count [2, 6]: 195 and 187
